pEC50, pKi: −log10 of the molar value. Active and inactive are the calls of the source. The rule behind the calls is not given here.
Tests used:
[1] = Metabolic stability in mouse plasma assessed as esterase-mediated compound hydrolysis by measuring compound half life by HPLC analysis; format: ADME
Outline: (§1)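 Compounds at 200 μM in mouse plasma, 37 °C, shaken at 100 rpm. Samples taken over time, diluted 1:4 in acetonitrile and centrifuged. Supernatant analysed by C18 reverse-phase HPLC with an acetonitrile/acidified water gradient and UV detection (204 and 230 nm). Half-life from exponential decay fit.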

Cannabinoid receptor 1 [2] = molecular target: T1, Cannabinoid receptor 1 (Rattus norvegicus, UniProt P20272); test: Agonist activity at CB1 receptor in rat brain membranes assessed as reduction in forskolin-stimulated cAMP level measured from 3 data points after 30 mins; format: functional, cell membranes, Membrane
T1 sequence (P20272 whole entry): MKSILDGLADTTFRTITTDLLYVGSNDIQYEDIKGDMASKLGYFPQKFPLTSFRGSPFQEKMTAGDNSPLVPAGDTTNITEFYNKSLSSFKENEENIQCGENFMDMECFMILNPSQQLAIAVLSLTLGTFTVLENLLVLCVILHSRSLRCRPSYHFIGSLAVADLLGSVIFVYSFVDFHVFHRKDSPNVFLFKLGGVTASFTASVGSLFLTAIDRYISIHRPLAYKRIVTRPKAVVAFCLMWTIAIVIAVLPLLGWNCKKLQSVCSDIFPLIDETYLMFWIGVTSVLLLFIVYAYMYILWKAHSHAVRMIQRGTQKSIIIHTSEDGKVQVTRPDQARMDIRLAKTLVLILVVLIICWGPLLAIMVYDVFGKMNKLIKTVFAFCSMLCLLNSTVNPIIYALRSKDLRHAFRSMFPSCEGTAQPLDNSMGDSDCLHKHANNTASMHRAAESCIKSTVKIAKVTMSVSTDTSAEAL

Rattus norvegicus [3] = test: Hypothermic activity in sc dosed Sprague-Dawley rat assessed as reduction in body temperature at 0.1 mg/kg, sc measured over 6 hrs post dose relative to baseline; format: functional, organism-based
Cannabinoid receptor 1 [4] = molecular target: T1, Cannabinoid receptor 1; test: Agonist activity at CB1 receptor in rat brain membranes assessed as reduction in forskolin-stimulated cAMP level measured from 8 data points after 30 mins; format: functional, cell membranes, Membrane
Rattus norvegicus [5] = test: Hypothermic activity in sc dosed Sprague-Dawley rat measured over 6 hrs post dose; format: functional
Rattus norvegicus [6] = test: Hypothermic activity in sc dosed Sprague-Dawley rat assessed as reduction in body temperature at 0.03 mg/kg, sc measured after 6 hrs post dose relative to baseline; format: functional, organism-based
Rattus norvegicus [7] = test: Hypothermic activity in sc dosed Sprague-Dawley rat assessed as reduction in body temperature at 0.03 mg/kg, sc measured after 3 hrs post dose relative to baseline; format: functional, organism-based
[8] = molecular target: Cannabinoid receptor 1 (Rattus norvegicus) (UniProt P20272); test: Agonist activity at CB1 receptor in rat brain membranes assessed as reduction in forskolin-stimulated cAMP level after 30 mins relative to CP-55,940; format: functional, cell membranes; conditions: Membrane
Cannabinoid receptor 1 (Rattus norvegicus), sequence (P20272 whole entry): as above

Cannabinoid receptor 2 [9] = molecular target: Cannabinoid receptor 2 (Mus musculus, UniProt P47936); test: Displacement of [3H]CP-55,940 from mouse CB2 receptor expressed in HEK293 cells by scintillation counting method; format: cell-based
Cannabinoid receptor 2 (Mus musculus, UniProt P47936), sequence (P47936 whole entry): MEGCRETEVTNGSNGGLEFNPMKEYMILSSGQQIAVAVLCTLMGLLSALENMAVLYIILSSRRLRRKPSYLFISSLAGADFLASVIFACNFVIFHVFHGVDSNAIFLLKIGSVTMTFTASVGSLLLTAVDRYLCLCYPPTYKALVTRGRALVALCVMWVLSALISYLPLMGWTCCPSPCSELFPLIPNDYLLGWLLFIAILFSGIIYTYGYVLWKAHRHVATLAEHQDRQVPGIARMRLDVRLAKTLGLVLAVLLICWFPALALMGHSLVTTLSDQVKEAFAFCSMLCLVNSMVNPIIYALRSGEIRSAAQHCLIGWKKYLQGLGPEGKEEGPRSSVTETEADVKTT
Outline: (§2)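 Competition binding against [3H]CP-55,940. Membranes from rat brain (CB1) or from HEK293 cells expressing mouse or human CB2. IC50 from nonlinear regression, converted to Ki. Each experiment run in triplicate; Ki is the mean of three independent experiments.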

Rattus norvegicus [10] = test: Hypothermic activity in sc dosed Sprague-Dawley rat assessed as reduction in body temperature at 0.3 mg/kg, sc measured after 12 hrs post dose relative to baseline; format: functional, organism-based
Cannabinoid receptor 2 [11] = molecular target: Cannabinoid receptor 2 (Homo sapiens, UniProt P34972); test: Displacement of [3H]CP-55,940 from human CB2 receptor expressed in HEK293 cells by scintillation counting method; format: cell-based; outline: as §2
Cannabinoid receptor 2 (Homo sapiens, UniProt P34972), sequence (P34972 whole entry): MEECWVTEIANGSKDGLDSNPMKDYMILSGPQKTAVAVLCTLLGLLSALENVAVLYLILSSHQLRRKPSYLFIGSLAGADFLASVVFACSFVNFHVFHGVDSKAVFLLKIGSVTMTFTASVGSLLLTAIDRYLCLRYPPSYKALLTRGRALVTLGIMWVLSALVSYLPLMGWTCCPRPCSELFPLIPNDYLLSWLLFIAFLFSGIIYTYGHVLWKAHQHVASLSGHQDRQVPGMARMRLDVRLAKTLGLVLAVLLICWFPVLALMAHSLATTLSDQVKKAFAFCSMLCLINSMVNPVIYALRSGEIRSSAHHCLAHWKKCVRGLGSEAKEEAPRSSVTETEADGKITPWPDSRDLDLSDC

Cannabinoid receptor 1 [12] = molecular target: T1, Cannabinoid receptor 1; test: Displacement of [3H]CP-55,940 from CB1 receptor in rat brain membranes by scintillation counting method; format: cell membranes, Membrane; outline: as §2
[13] = Metabolic stability in mouse plasma assessed as esterase-mediated compound hydrolysis measured within 5 hrs by HPLC analysis; format: ADME; outline: as §1

Structure (SMILES)	t1/2 [1] [min]	pEC50 (Cannabinoid receptor 1 [2])	pKi (Cannabinoid receptor 2 [9])	pKi (Cannabinoid receptor 2 [11])	also measured
CC1=CC[C@@H]2[C@@H](C1)c1c(O)cc(C3(C(=O)OCCCCC#N)CCC3)cc1OC2(C)C	115	8.00 to 9.00	–	–	–
CC1=CC[C@@H]2[C@@H](C1)c1c(O)cc(C(C)(C)C(=O)OCCCC#N)cc1OC2(C)C	46.5	> 9.00	9.10	–	deltaT (Rattus norvegicus [3]): < 4.5 °C; pEC50 (Cannabinoid receptor 1 [4]): 9.05; Activity (Rattus norvegicus [5]): Dose-dependent effect; ED50 (Rattus norvegicus [5]): 0.034 mg/kg; Activity (Rattus norvegicus [6]): inactive; deltaT (Rattus norvegicus [7]): 2 °C; Emax [8]: 89%
CCCCOC(=O)C(C)(C)c1cc(O)c2c(c1)OC(C)(C)[C@@H]1CC=C(C)C[C@@H]21	12.4	> 9.00	–	–	Activity (Rattus norvegicus [10]): Active; ED50 (Rattus norvegicus [5]): 0.37 mg/kg
CC1=CC[C@@H]2[C@@H](C1)c1c(O)cc(C(C)(C)CO)cc1OC2(C)C	–	–	< 5.00	< 5.00	–
CC1=CC[C@@H]2[C@@H](C1)c1c(O)cc(C(C)(C)C(=O)OCCBr)cc1OC2(C)C	–	–	–	8.54	pKi (Cannabinoid receptor 1 [12]): 8.11
CC1=CC[C@@H]2[C@@H](C1)c1c(O)cc(C(C)(C)C(=O)OCCCBr)cc1OC2(C)C	–	–	–	9.15	–
CC1=CC[C@@H]2[C@@H](C1)c1c(O)cc(CC(=O)OCCCCC#N)cc1OC2(C)C	3.2	7.00 to 8.00	–	–	–
CCCCOC(=O)Cc1cc(O)c2c(c1)OC(C)(C)[C@@H]1CC=C(C)C[C@@H]21	0.7	–	–	–	–
CC1=CC[C@@H]2[C@@H](C1)c1c(O)cc(C(C)(C)C(=O)OCCCCn3ccnc3)cc1OC2(C)C	392	–	8.09	8.11	–
CCCCC(=O)OCC(C)(C)c1cc(O)c2c(c1)OC(C)(C)[C@@H]1CC=C(C)C[C@@H]21	9.5	–	8.92	9.00	pKi (Cannabinoid receptor 1 [12]): 9.30
CCOC(=O)C(C)(C)c1cc(O)c2c(c1)OC(C)(C)[C@@H]1CC=C(C)C[C@@H]21	–	8.00 to 9.00	–	–	–
CC1=CC[C@@H]2[C@@H](C1)c1c(O)cc(C3(C(=O)OCCCCBr)CCC3)cc1OC2(C)C	47.9	–	–	–	–
CCCCCNC(=O)C(C)(C)c1cc(O)c2c(c1)OC(C)(C)[C@@H]1CC=C(C)C[C@@H]21	–	8.00 to 9.00	–	–	Stability [13]: Stable
CC1=CC[C@@H]2[C@@H](C1)c1c(O)cc(C(C)(C)C(=O)OCCCCC#N)cc1OC2(C)C	40.4	8.00 to 9.00	10.00	9.05	–
CC1=CC[C@@H]2[C@@H](C1)c1c(O)cc(C(C)(C)C(=O)OCCCn3ccnc3)cc1OC2(C)C	271	8.00 to 9.00	8.68	8.89	–
CCCCOC(=O)C1(c2cc(O)c3c(c2)OC(C)(C)[C@@H]2CC=C(C)C[C@@H]32)CCC1	36.3	> 9.00	–	–	–
CCCSC(=O)C(C)(C)c1cc(O)c2c(c1)OC(C)(C)[C@@H]1CC=C(C)C[C@@H]21	312	–	9.10	9.15	pKi (Cannabinoid receptor 1 [12]): 9.30
CC1=CC[C@@H]2[C@@H](C1)c1c(O)cc(C(C)(C)C(=O)OCCCCBr)cc1OC2(C)C	12.9	–	9.05	9.10	pKi (Cannabinoid receptor 1 [12]): 8.92
CC1=CC[C@@H]2[C@@H](C1)c1c(O)cc(C(C)(C)C(=O)OCCCCCBr)cc1OC2(C)C	–	–	8.96	9.22	pKi (Cannabinoid receptor 1 [12]): 8.92
COC(=O)C(C)(C)c1cc(O)c2c(c1)OC(C)(C)[C@@H]1CC=C(C)C[C@@H]21	–	–	7.43	7.46	–
CC1=CC[C@@H]2[C@@H](C1)c1c(O)cc(CC(=O)OCCCCBr)cc1OC2(C)C	1.7	–	–	–	–

From ChEMBL document CHEMBL4000142, “Probing the carboxyester side chain in controlled deactivation (-)-δ(8)-tetrahydrocannabinols” (J Med Chem, 2015)
